From PubChem BioAssay
The source made the active and inactive calls.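 Rule for the calls, unless noted: active = Her2 level under about 52% in both replicate screens, with viability over 70% of control (limit read from the data); inconclusive = Her2 under the limit in one screen only, or viability under 70%; inactive = Her2 level above the set limit.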

Tests used:
[1] = reducers of endogenous Her2 protein level, primary screen, SKBR3 breast tumor cells, AlphaScreen, ATP viability (AID 461); conditions: 18-24 h, measured here: SKBR3 viability, ATP luminescence, at 10 µM;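 for Her2 level: lower value means less Her2 protein in the cells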;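 for viability: percent of carrier control wells set as 100% viability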
[2] = target: Receptor tyrosine-protein kinase erbB-2 (Homo sapiens) (UniProt P04626); assay: as above; conditions: 18-24 h, at 10 µM, stronger effect = lower value
Receptor tyrosine-protein kinase erbB-2 (Homo sapiens), sequence (P04626 whole entry, looked up): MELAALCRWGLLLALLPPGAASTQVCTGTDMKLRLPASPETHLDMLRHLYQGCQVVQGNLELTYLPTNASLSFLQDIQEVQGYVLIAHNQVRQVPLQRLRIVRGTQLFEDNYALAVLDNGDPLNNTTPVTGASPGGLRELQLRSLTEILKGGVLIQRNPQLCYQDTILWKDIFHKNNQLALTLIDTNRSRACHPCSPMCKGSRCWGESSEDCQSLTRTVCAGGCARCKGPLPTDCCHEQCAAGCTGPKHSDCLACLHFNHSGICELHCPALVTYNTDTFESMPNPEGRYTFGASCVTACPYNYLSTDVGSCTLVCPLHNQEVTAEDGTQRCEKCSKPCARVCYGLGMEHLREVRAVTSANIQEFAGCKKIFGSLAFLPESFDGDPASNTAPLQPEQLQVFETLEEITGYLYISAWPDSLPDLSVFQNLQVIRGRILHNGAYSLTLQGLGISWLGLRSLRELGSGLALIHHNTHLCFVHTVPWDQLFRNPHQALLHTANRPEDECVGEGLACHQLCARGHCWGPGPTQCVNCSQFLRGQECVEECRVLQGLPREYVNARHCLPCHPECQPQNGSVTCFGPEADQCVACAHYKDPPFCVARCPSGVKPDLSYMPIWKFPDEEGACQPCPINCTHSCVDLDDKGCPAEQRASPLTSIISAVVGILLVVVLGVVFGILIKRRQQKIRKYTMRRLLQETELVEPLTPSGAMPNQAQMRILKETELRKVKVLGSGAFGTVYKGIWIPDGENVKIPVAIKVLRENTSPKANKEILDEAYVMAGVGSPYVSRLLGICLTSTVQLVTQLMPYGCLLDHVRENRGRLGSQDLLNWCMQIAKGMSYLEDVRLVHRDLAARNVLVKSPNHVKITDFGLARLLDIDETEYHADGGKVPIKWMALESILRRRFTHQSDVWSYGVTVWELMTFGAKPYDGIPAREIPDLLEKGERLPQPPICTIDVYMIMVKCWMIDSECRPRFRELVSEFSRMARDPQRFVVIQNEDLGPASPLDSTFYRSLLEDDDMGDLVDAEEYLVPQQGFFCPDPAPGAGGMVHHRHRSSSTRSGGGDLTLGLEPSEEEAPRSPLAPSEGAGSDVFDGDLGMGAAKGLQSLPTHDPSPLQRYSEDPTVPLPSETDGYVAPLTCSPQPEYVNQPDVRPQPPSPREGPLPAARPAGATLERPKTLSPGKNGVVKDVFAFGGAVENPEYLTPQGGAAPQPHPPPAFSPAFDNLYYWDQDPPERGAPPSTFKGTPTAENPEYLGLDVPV

[3] = SK-BR-3 cell growth inhibitors, pilot screen, 24 h, human (AID 572;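 active = viability at or below 10% of carrier control in both of two separate runs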;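 note: compound exposure lasted between 18 and 24 h rather than exactly 24 h; 100% = carrier-treated control wells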); conditions: SK-BR-3 viability, CellTiter-Glo luminescence, at 10 µM, stronger effect = lower value
[4] = HUVEC growth inhibition – cell-based, human, primary screen (AID 575;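 active = viability at or below 30% in both replicate assays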;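 note: 100% = median of untreated cell wells with 0.1% DMSO on each plate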); conditions: HUVEC proliferation, CellTiter-Glo luminescence, 72 h; at 10 µM; stronger effect = lower value
How it was run: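 Timing: 72 h treatment at 37 °C; material: HUVEC primary cells; technique: CellTiter-Glo luminescence measuring cellular ATP; controls: vehicle and MePR control wells; measure: percent of median DMSO-control luminescence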

[5] = growth inhibitors of H69AR lung tumor, primary screen, human, duplicate replicates (AID 580;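 active = viability at or under a set limit in both replicates, limit being median viability minus 3 SD, cut at about 48% in these data, passing the limit was not always enough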;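 note: 100% = mean luminescence of untreated wells and 0% = no signal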); conditions: H69AR lung tumor cells viability, ATP luminescence, 72 h; at 10 µM; stronger effect = lower value
[6] = reversal of MRP1-mediated doxorubicin resistance, pilot screen, H69AR cells, doxorubicin co-treatment (AID 601;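 active = viability loss from added drug above about 55%, and viability with drug at most 40%, in both replicates, limit read from the data, passing the limit was not always enough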); conditions: CellTiter-Glo, 72 h, at 10 µM; for differential viability (reversal): stronger effect = higher value
[7] = 384-well plate pilot, post-Golgi transport modulator project, inhibition of yeast transport mutant growth (AID 636; in the data active = inhibition above about 31%); conditions: absorbance 615 nm, about 18 h, stronger effect = higher value
[8] = growth suppression of yeast trafficking mutant, preliminary HTS, modulators of trafficking downstream of Golgi apparatus project, 1536-format plate, OD 615 nm (AID 637; in the data active = inhibition above about 30%); conditions: yeast transport mutant growth, absorbance 615 nm, 18 h; stronger effect = higher value
[9] = H69AR cells + 2 uM doxorubicin, measured here: viability with 2 uM doxorubicin, stronger effect = lower value
[10] = H69AR cells, compound alone cytotoxicity

Row | SMILES | viability [1] [%] | Her2 level [2] | viability [3] | viability [4] | viability [5] | differential viability (reversal) ([6]; H69AR cells + 2 uM doxorubicin) | viability [6, 9] [%] | viability [6, 10] [%] | inhibition [7] | inhibition [8]
1 | N#Cc1c2n(c(=S)n(-c3ccccn3)c1=O)CCCCC2 | 81.5 | 91.5% (inactive) | 81.5% (inactive) | 97.8% (inactive) | 86% (inactive) | -5.17% (inactive) | 91.1 | 86 | 2.99% (inactive) | -10.7% (inactive)
2 | O=S(=O)(NCc1cccnc1)c1cccc2nsnc12 | 98 | 83.5% (inactive) | 98% (inactive) | 89.6% (inactive) | 92.3% (inactive) | 6.5% (inactive) | 85.8 | 92.3 | -7.07% (inactive) | 6.56% (inactive)
3 | Cc1ccc(N2CCN(C(=S)c3ccc(N(C)C)cc3)CC2)cc1 | 89.5 | 82.5% (inactive) | 89.5% (inactive) | 91.8% (inactive) | 82.6% (inactive) | -9.83% (inactive) | 92.4 | 82.6 | -3.92% (inactive) | -6.19% (inactive)
4 | CCC1SC2=NC(C)=C(C(=O)OC)C(c3ccc(C)cc3)N2C1=O (stereo not given) | 94 | 96% (inactive) | 94% (inactive) | 109% (inactive) | 99.6% (inactive) | 9% (inactive) | 90.6 | 99.6 | -3.51% (inactive) | -1.59% (inactive)
5 | CCOC(=O)c1cnn(-c2cc(C)nc3c(-c4ccccc4)c(C)nn23)c1N | 120 | 89% (inactive) | 120% (inactive) | 84.2% (inactive) | 89.4% (inactive) | 15.7% (inactive) | 73.7 | 89.4 | -3.77% (inactive) | -5.56% (inactive)
6 | CC1=C(C(=O)NC2CCCC(C)C2C)C2(CCCCC2)OC1=O (stereo not given) | 118 | 100% (inactive) | 118% (inactive) | 97.6% (inactive) | 95.8% (inactive) | 8.08% (inactive) | 87.7 | 95.8 | -0.27% (inactive) | 3.67% (inactive)
7 | C=CCn1c(=O)/c(=C/c2ccc(O)cc2)s/c1=C(/C#N)c1nnc2n1CCCCC2 | 93.5 | 103% (inactive) | 93.5% (inactive) | 83.4% (inactive) | 85.5% (inactive) | 8.51% (inactive) | 77 | 85.5 | -5.27% (inactive) | -2.83% (inactive)
8 | Cn1nnnc1SCC(=O)NC1CCCCC1 | 77.5 | 77% (inactive) | 77.5% (inactive) | 108% (inactive) | 96.1% (inactive) | -1.11% (inactive) | 97.2 | 96.1 | -5.95% (inactive) | -2.62% (inactive)
9 | COC(=O)c1c(-c2ccc(F)cc2)noc1N | 94 | 97.5% (inactive) | 94% (inactive) | 89.4% (inactive) | 93.3% (inactive) | 3.79% (inactive) | 89.5 | 93.3 | -2.97% (inactive) | 1.33% (inactive)
10 | CCN(CC)S(=O)(=O)c1ccc(F)cc1 | 116 | 106% (inactive) | 116% (inactive) | 98.7% (inactive) | 93% (inactive) | 5.97% (inactive) | 87.1 | 93 | -8.77% (inactive) | 4.13% (inactive)
11 | CCCNC(=O)Nc1ccccc1C(=O)Nc1ccc(OC)cc1 | 85 | 81% (inactive) | 85% (inactive) | 85.7% (inactive) | 94.6% (inactive) | -9.12% (inactive) | 104 | 94.6 | -4.46% (inactive) | -2.3% (inactive)
12 | COc1ccc(N2CCN(CCCNC(=O)CC3Oc4ccc(C)cc4NC3=O)CC2)cc1 (stereo not given) | 87.5 | 99% (inactive) | 87.5% (inactive) | 88.9% (inactive) | 89.6% (inactive) | 0.915% (inactive) | 88.7 | 89.6 | -2.27% (inactive) | -2.62% (inactive)
13 | CCN(c1c(C)n(C)n(-c2ccccc2)c1=O)S(C)(=O)=O | 98.5 | 79.5% (inactive) | 98.5% (inactive) | 102% (inactive) | 95.6% (inactive) | 6.92% (inactive) | 88.7 | 95.6 | -6.76% (inactive) | 4.29% (inactive)
14 | COc1ccc(C)cc1NC(=O)c1nnn(Cc2cccc(F)c2)c1N | 85.5 | 102% (inactive) | 85.5% (inactive) | 64.9% (inactive) | 82.7% (inactive) | 9.66% (inactive) | 73 | 82.7 | -3.47% (inactive) | -5.9% (inactive)
15 | Cc1ccc(/C=c2\sc3nc(-c4ccccc4Br)nn3c2=O)o1 | 89 | 85% (inactive) | 89% (inactive) | 110% (inactive) | 95.5% (inactive) | 6.48% (inactive) | 89 | 95.5 | -7.47% (inactive) | 10.7% (inactive)
16 | Cc1ccc(CCNC(=O)C2CCN(S(=O)(=O)c3c(C)nn(C)c3C)CC2)cc1 | 103 | 115% (inactive) | 103% (inactive) | 114% (inactive) | 89% (inactive) | -7.15% (inactive) | 96.1 | 89 | -1.92% (inactive) | -2% (inactive)
17 | C/C(N)=C(/C#N)C(=O)CSc1nnc(Nc2cccc(C)c2)s1 | 114 | 79% (inactive) | 114% (inactive) | 77.5% (inactive) | 83.8% (inactive) | 7.75% (inactive) | 76 | 83.8 | -2% (inactive) | 0.65% (inactive)
18 | O=C1COc2ccc(C(=O)NCc3ccco3)cc2N1 | 95.5 | 86% (inactive) | 95.5% (inactive) | 105% (inactive) | 104% (inactive) | 7.71% (inactive) | 96.1 | 104 | -2.11% (inactive) | -7.26% (inactive)
19 | COC(=O)c1ccccc1NC(=O)c1cc(-c2ccc(OC)c(OC)c2)on1 | 99 | 90.5% (inactive) | 99% (inactive) | 114% (inactive) | 77.8% (inactive) | 5.72% (inactive) | 72 | 77.8 | -7.57% (inactive) | -8% (inactive)
20 | Cc1nnc(NC(=O)c2ccccc2F)s1 | 100 | 101% (inactive) | 100% (inactive) | 107% (inactive) | 104% (inactive) | 13.8% (inactive) | 90.2 | 104 | -3.24% (inactive) | 4.76% (inactive)
21 | CCSc1nnc(NC(=O)c2csc(C)c2)s1 | 95 | 83.5% (inactive) | 95% (inactive) | 81.2% (inactive) | 87.7% (inactive) | -7.62% (inactive) | 95.3 | 87.7 | -2.27% (inactive) | -5.41% (inactive)
22 | COc1cc(CC(=O)Nc2ncc(C)s2)cc(OC)c1OC | 109 | 96% (inactive) | 109% (inactive) | 90.8% (inactive) | 91.5% (inactive) | 2.69% (inactive) | 88.8 | 91.5 | -3.2% (inactive) | 5.74% (inactive)
23 | CCn1c2ccccc2c2cc(NC(=O)CSc3nnc(C4CC4)n3Cc3ccco3)ccc21 | 104 | 88% (inactive) | 104% (inactive) | 75.5% (inactive) | 79% (inactive) | -16.2% (inactive) | 95.2 | 79 | -6.45% (inactive) | -3.17% (inactive)
24 | COc1cc2c(cc1OC)C(c1cc(OC)c(OC)c(OC)c1)NCC2 (stereo not given) | 95.5 | 81% (inactive) | 95.5% (inactive) | 92.4% (inactive) | 91.9% (inactive) | -0.03% (inactive) | 91.9 | 91.9 | -3.95% (inactive) | -0.97% (inactive)
25 | O=C1CC(N2CCN(C3CCc4ccccc4C3)CC2)C(=O)N1c1ccccc1 (stereo not given) | 89.5 | 97.5% (inactive) | 89.5% (inactive) | 102% (inactive) | 91.6% (inactive) | 1.58% (inactive) | 90 | 91.6 | -1.95% (inactive) | 3.93% (inactive)
26 | CCN(CCCNC(=O)C1CCCN(S(=O)(=O)c2cnc[nH]2)C1)c1ccccc1 (stereo not given) | 94 | 93% (inactive) | 94% (inactive) | 104% (inactive) | 94.8% (inactive) | 6.6% (inactive) | 88.2 | 94.8 | -1.87% (inactive) | -1.64% (inactive)
27 | Cc1cc(=O)n2[nH]c(COc3ccccc3)nc2n1 | 101 | 105% (inactive) | 101% (inactive) | 94.1% (inactive) | 108% (inactive) | 14% (inactive) | 94 | 108 | -5.33% (inactive) | -6.13% (inactive)
28 | CCOC(=O)CCCn1nc(C)n2c(cc3sccc32)c1=O | 87.5 | 94.5% (inactive) | 87.5% (inactive) | 91.8% (inactive) | 102% (inactive) | 20.7% (inactive) | 81 | 102 | -5.07% (inactive) | -3.77% (inactive)
